Experimental data reported in article PMC2233905 (The Journal of General Physiology, 2004).

How the values were obtained:
[1] = test system: IRK1 inward rectifier K^+ channels; conditions: concentrations up to 10 μM; ref Suessbrich et al., 1996; cited from earlier work
[2] = ref Fischer et al., 1997, 1998; cited from earlier work
[3] = Ionization: pKa and calculated protonated fractions; type: physicochemical
How it was run: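 Fractions of unprotonated, monoprotonated and diprotonated test compound were calculated from its two pKa values at pH 6.4, 7.4 and 8.4. The diprotonated percentage was 100 × [H+]2 divided by the summed-species denominator. Protonated fractions in the pH 7.4 recording solution were predicted the same way.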

cloned HERG = conditions: HEK-293 cells; ref Zhou et al., 1999; cited from earlier work
hEag1 channels = biological target: T1, hEag1 channels (Homo sapiens, UniProt O95259); assay: Outside-out patch recordings of hEag1 currents; type: cell-based
T1 sequence (O95259 1-989): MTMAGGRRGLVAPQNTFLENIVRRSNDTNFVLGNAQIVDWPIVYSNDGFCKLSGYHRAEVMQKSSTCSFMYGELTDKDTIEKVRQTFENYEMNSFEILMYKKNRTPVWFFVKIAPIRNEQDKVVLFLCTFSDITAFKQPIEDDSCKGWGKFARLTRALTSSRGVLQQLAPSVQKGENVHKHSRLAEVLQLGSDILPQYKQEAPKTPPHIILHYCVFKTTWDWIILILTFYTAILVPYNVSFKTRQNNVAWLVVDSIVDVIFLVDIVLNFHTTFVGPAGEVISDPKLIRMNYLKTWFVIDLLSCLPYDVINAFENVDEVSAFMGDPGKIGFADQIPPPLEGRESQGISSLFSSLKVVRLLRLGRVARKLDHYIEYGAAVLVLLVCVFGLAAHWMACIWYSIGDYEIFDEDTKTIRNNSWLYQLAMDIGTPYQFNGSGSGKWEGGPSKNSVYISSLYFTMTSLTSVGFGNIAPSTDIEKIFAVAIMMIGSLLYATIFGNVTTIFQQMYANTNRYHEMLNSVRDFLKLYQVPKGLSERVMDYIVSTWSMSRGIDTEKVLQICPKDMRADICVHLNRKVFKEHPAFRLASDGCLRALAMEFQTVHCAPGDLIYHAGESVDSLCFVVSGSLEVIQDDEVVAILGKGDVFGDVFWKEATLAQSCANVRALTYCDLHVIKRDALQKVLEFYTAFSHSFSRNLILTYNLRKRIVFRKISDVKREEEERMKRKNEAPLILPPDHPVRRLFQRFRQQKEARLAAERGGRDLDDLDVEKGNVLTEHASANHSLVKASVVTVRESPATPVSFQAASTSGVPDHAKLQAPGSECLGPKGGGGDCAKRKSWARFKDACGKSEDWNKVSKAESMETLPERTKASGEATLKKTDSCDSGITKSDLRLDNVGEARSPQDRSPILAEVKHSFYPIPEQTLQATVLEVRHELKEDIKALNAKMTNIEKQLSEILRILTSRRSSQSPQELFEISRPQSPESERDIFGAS
How it was run: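 Outside-out patches from hEag1-expressing cells at room temperature. Successive 6-s recordings at 80 mV; drug applied to the extracellular face for 2.5 s, then removed. Currents were divided point-wise by control traces, and the time course was fitted with a single exponential to give the block or equilibration time constant and the steady-state fraction blocked.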

Kv4.2 = biological target: T2, Kv4.2 (Homo sapiens, UniProt Q9NZV8); assay: Kv4.2 channels; type: cell-based; conditions: concentrations up to 10 μM, unpublished data
T2 sequence (Q9NZV8 1-630): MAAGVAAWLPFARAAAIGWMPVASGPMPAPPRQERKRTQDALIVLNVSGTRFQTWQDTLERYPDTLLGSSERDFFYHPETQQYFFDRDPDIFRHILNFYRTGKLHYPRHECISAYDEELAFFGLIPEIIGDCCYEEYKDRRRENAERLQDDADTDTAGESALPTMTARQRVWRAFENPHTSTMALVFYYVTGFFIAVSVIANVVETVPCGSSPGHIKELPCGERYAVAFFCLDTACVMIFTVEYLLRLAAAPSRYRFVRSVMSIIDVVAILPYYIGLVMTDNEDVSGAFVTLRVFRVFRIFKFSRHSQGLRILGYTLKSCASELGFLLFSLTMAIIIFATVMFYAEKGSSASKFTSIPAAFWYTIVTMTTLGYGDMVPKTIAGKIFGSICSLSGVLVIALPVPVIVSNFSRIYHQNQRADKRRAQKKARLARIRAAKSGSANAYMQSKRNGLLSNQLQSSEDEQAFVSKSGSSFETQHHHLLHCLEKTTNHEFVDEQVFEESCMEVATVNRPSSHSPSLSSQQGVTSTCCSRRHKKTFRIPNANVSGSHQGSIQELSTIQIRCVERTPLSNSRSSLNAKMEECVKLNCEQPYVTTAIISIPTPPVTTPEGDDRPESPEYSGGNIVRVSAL

breast cancer cells = conditions: ref Ouadid-Ahidouch et al., 2001; cited from earlier work

COc1ccc(CCN2CCC(Nc3nc4ccccc4n3Cc3ccc(F)cc3)CC2)cc1 [astemizole]
effect on current [1]: no significant effects | pK a1 [2]: 5.6 | pK a2 [2]: 8.5 | Diprotonated form, percentile contribution ([3]; pH 6.4, calculated): 13.6% | Monoprotonated form, percentile contribution ([3]; pH 6.4, calculated): 85.7% | Unprotonated form, percentile contribution ([3]; pH 6.4, calculated): 0.7% | Diprotonated form, percentile contribution ([3]; pH 7.4, calculated): 1.4% | Monoprotonated form, percentile contribution ([3]; pH 7.4, calculated): 91.3% | Unprotonated form, percentile contribution ([3]; pH 7.4, calculated): 7.3% | predicted protonated fraction ([3]; pH 7.4 recording solution): 93% | Diprotonated form, percentile contribution ([3]; pH 8.4, calculated): 0.1% | Monoprotonated form, percentile contribution ([3]; pH 8.4, calculated): 55.7% | Unprotonated form, percentile contribution ([3]; pH 8.4, calculated): 44.2% | IC50 (cloned HERG): 0.9 nM | time constant of block (equilibration of neutral drug) in outside-out patches (hEag1 channels; bath pH 6.0, pipette pH 7.4): 1.7 s | rate of the equilibration process across the membrane (hEag1 channels; outside-out, bath pH 6.0): 0.6 s⁻¹ | effect on current (Kv4.2): no significant effects | effect on proliferation rate (breast cancer cells): significant reduction
